ChEMBL document CHEMBL1926618, “Homosecoiridoids from the flower buds of Lonicera japonica” (2011)
The source made the active and inactive calls. No cut-off for these calls is given here.

Tests used:
KETR3 = assay: Cytotoxicity against human Ketr3 cells at 10 uM after 96 hrs by MTT assay; format: functional, cell-based
[1] = system: Human immunodeficiency virus 1; assay: Antiviral activity against HIV1 infected in 293T cells at 10 uM pretreated for 15 mins prior infection measured after 48 hrs by luciferase reporter gene assay; format: functional, organism-based
MCF7 = assay: Cytotoxicity against human MCF7 cells at 10 uM after 96 hrs by MTT assay; format: functional, cell-based
[2] = molecular target: T1, Tyrosine-protein phosphatase non-receptor type 1 (Homo sapiens) (UniProt P18031); assay: Inhibition of GST-tagged human PTP1B PTPase activity using p-NPP as substrate at 10 uM after 10 mins by spectrophotometry
T1 sequence (whole entry): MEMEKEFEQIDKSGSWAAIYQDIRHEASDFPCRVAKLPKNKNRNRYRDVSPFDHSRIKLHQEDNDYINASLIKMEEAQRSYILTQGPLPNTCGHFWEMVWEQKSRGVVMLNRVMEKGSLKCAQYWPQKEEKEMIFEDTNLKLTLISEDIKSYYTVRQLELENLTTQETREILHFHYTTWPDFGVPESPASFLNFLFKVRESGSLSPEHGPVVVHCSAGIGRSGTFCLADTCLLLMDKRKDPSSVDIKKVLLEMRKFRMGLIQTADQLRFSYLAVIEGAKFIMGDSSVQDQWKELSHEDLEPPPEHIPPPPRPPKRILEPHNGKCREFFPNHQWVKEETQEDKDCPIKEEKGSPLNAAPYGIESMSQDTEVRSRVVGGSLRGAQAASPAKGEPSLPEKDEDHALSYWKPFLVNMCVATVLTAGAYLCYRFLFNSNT

Liver microsomes = assay: Antioxidant activity against Fe2+-cystine induced lipid peroxidation in rat liver microsomes at 10 uM; format: functional; settings: Microsome
HCT-8 = assay: Cytotoxicity against human HCT8 cells at 10 uM after 96 hrs by MTT assay; format: functional, cell-based
Bel-7402 = assay: Cytotoxicity against human Bel7402 cells at 10 uM after 96 hrs by MTT assay; format: functional, cell-based
PC-12 = assay: Neuroprotective activity against glutamate-induced neurotoxicity in rat PC12 cells at 10 uM preincubated for 24 hrs prior challenge measured after 24 hrs by MTT assay; format: functional, cell-based
[3] = molecular target: Signal transducer and activator of transcription 3 (Homo sapiens) (UniProt P40763); assay: Inhibition of STAT-3 activity in HELF cells at 10 uM; format: cell-based
Method in brief: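 HELF cells grown in DMEM with 10% FCS under humidified 5% CO2, transfected with pSTAT-3-TA-luc firefly luciferase reporter plasmid by lipofectamine 2000. After 24 h, treated in 5% FBS with compound or DMSO for 24 h. Luciferase activity read in cell lysates by luminometer; activity expressed relative to DMSO-treated transfected cells set at 100%.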

A549 = assay: Cytotoxicity against human A549 cells at 10 uM after 96 hrs by MTT assay; format: functional, cell-based
[4] = Antiinflammatory activity in rat polymorphonuclear leukocytes assessed as inhibition of platelet-activating factor-induced glucuronidase release at 10 uM preincubated for 15 mins before challenge by spectrophotometry; format: functional
BGC-823 = assay: Cytotoxicity against human BGC823 cells at 10 uM after 96 hrs by MTT assay; format: functional, cell-based

Sequence of Signal transducer and activator of transcription 3 (Homo sapiens) (P40763 whole entry): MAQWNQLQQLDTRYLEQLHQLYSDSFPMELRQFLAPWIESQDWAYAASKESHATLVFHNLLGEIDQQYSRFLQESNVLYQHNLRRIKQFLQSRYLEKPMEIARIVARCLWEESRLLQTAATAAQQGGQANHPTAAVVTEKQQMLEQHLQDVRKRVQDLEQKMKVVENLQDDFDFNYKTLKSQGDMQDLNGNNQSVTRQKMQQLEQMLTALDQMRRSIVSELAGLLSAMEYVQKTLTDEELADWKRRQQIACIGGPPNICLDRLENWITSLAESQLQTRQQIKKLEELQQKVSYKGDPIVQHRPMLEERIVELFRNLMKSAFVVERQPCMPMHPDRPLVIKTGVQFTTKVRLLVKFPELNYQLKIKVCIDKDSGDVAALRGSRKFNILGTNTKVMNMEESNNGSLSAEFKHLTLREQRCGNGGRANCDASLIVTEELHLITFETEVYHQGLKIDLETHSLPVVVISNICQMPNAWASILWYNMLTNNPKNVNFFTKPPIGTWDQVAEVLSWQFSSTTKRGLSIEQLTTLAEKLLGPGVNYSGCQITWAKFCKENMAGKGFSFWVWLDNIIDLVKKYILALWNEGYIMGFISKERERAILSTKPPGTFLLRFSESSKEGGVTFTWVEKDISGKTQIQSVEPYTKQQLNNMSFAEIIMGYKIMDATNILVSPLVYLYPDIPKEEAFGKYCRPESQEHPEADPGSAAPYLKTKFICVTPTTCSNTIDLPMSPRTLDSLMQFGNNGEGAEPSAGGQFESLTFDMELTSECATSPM

inhibition [2]: inactive | inhibition [3]: 48.8%
Compound: C=C[C@H]1[C@H](O[C@@H]2O[C@H](CO)[C@@H](O)[C@H](O)[C@H]2O)OC=C(C(=O)O)[C@H]1C[C@H]1OC(=O)C(O)=C1c1ccccc1 [LONIPHENYRUVIRIDOSIDE D]
Activity (KETR3): inactive | Activity [1]: inactive | Activity (MCF7): inactive | Activity (Liver microsomes): inactive | Activity (HCT-8): inactive | Activity (Bel-7402): inactive | Activity (PC-12): inactive | Activity (A549): inactive | inhibition at 10 µM [4]: < 30% | Activity (BGC-823): inactive
